Assay results from article PMC7224360 (Peptide science (Hoboken, N.J.), 2018).
“Also recorded” adds a separate entry of the source.

Legend:
[1] = Circular dichroism spectropolarimetry in membrane-mimetic solvents; format: physicochemical; conditions: 75 μM peptide; for CD conformation in SDS: SDS in phosphate buffer; for CD isodichroic point: SDS titration; for CD conformation in phosphate buffer: Na2HPO4/KH2PO4 buffer, pH 7.0; for CD conformation in methanol: methanol (up to 50%)
Gαi3 (N18TG2 membranes) = assay: [35S]GTPγS binding, antibody-capture SPA, Gαi3, N18TG2 membranes; format: biochemical; conditions: for [35S]GTPγS binding to Gαi3 compared with IL4: N18TG2 membranes (5 µg protein), peptides up to 100 µM, IL4 100 µM, n=3-5
Procedure, shortened: (§1)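 N18TG2 neuroblastoma membranes (5 µg protein) were incubated with [35S]GTPγS plus WIN55212–2 (1 µM), unphosphorylated IL4 peptide (100 µM) or phosphopeptides (20–100 µM). Captured by SPA with anti-Gαo (n=3–4) or anti-Gαi3 (n=3–5) antibody. Specific binding (CPM) = total minus non-specific. Normalised to mean WIN55212–2 stimulation as 100%. Mean ± SEM; one-way ANOVA with Dunnett's post hoc test.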

NMR secondary structure = format: physicochemical; conditions: average of representative NMR conformers, SDS micelles
Procedure, shortened: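 Test peptides at 5 mM in 90% H2O/10% D2O, pH 4.5, with perdeuterated SDS (300 mM) added to give a peptide:detergent ratio of 1:60. 1D spectra were recorded at 300–320 K. DQF-COSY, TOCSY and NOESY spectra were acquired, with 340 ms NOESY used for restraints (1.8–2.7, 1.8–3.5 or 1.8–5 Å). CYANA generated 50 structures and the 20 with lowest target function were kept. Structures were energy-minimised and refined with 3JHNHα-derived dihedrals. Secondary shifts are relative to random-coil values.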

Gi/o = conditions: cited from earlier work
[2] = tested on: cAMP (Gi/o pathway); Chinese hamster ovary cells without CB1R; conditions: cited from earlier work
[3] = cited from earlier work
[4] = tested on: adenylyl cyclase (AC6) in N18TG2 cells; assay: Inhibition of forskolin-stimulated cAMP accumulation in N18TG2 cells; format: cell-based; conditions: for Inhibition of cAMP accumulation at 100 µM versus IL4 or IL4pSer402: forskolin 1 µM, peptide 100 µM, n=3
Gαo (N18TG2 membranes) = assay: [35S]GTPγS binding, antibody-capture SPA, Gαo, N18TG2 membranes; format: biochemical
Procedure, shortened: as §1

[5] = at reported concentrations, ANOVA, Dunnett's

RpSKDLRHAFRSMFPSSE [IL4pSer402]
CD conformation in 90% TFE [1]: α-Helical conformation
CD conformation in SDS [1]: α-Helical conformation
CD isodichroic point [1]: 203 nm
Lowest TFE concentration inducing helical conformation ([1]; CD): 40 % TFE
Methanol concentration at which helical conformation is induced ([1]; CD): 50 % methanol
[35S]GTPγS binding to Gαi3 compared with IL4 (Gαi3 (N18TG2 membranes)): not different between IL4 and IL4pSer402
Distance between Cα carbons of Arg401 and Glu417 (NMR secondary structure): 23.61 Å

RSKDLRHAFRSMFPSSE [IL4]
Autonomous G protein activation (Gi/o): can activate G proteins autonomously as a pepducin
Distance between Cα carbons of Arg401 and Glu417 (NMR secondary structure): 26 Å
Reduction of cAMP levels ([2]; CB1R-independent): able to reduce cAMP levels in a CB1R-independent manner
Functional activity in absence of CB1R expression ([2]; Chinese hamster ovary cells without CB1R): still functional
Conformation of unphosphorylated IL4 in SDS micelles ([3]; SDS micelles, CD and NMR): induced significant helical structure
CD conformation of unphosphorylated IL4 in aqueous environment ([3]; aqueous): random coil conformation

RSKDLRHAFRpSMFPSSE [IL4pSer411]
CD conformation in phosphate buffer [1]: random coil structure
CD conformation in SDS [1]: characteristics of α-helical structure
CD isodichroic point [1]: 203 nm
CD conformation in TFE [1]: random coil structure
CD conformation in methanol [1]: random coil structure
CD negative minimum wavelength in phosphate buffer ([1]; phosphate buffer pH 7.0): 198 nm
Significance of Gi3 stimulation versus WIN55212–2 (not versus IL4) (Gαi3 (N18TG2 membranes); ANOVA, Dunnett's, *P<0.05): significantly different compared to WIN55212–2 but not IL4
[35S]GTPγS binding to Gαi3 compared with IL4 (Gαi3 (N18TG2 membranes)): more efficacious than IL4
Distance between Cα carbons of Arg401 and Glu417 (NMR secondary structure): 23.68 Å
Inhibition of cAMP accumulation at 100 µM versus IL4 or IL4pSer402 ([4]; N18TG2 cells): inhibited cAMP accumulation to a greater extent than IL4 or IL4pSer402; also recorded: more efficaciously than IL4 and IL4pSer402
Significance of Gαo stimulation versus WIN55212–2 and IL4 (Gαo (N18TG2 membranes); ANOVA, Dunnett's, ***P<0.0001): significantly different compared to WIN55212–2 and IL4
[35S]GTPγS binding to Gαo, fold greater than WIN55212–2 or IL4 (Gαo (N18TG2 membranes); N18TG2 membranes, WIN55212–2 1 µM, IL4 100 µM): 3 fold

CN(C)CCCn1cc(C2=C(c3c[nH]c4ccccc34)C(=O)NC2=O)c2ccccc21 [bisindolylmaleimide 1, reference compound]
Effect of PKC inhibitor on bradykinin augmentation of CP55940 response ([4]; N18TG2 cells, bisindolylmaleimide I 100 nM, bradykinin 100 nM, Fig. 7C): reversed by the PKC inhibitor

RSKDLRHAFRSMFPpSSE [IL4pSer415]
CD conformation in 90% TFE [1]: a slight shift toward helicity was initiated
CD conformation in phosphate buffer [1]: random coil
CD conformation in SDS [1]: induction of α-helix in SDS
CD conformation in TFE [1]: random coil
CD conformation in methanol [1]: random coil
[35S]GTPγS binding to Gαi3 compared with IL4 (Gαi3 (N18TG2 membranes)): more efficacious than IL4; also recorded: higher efficacy than IL4
Distance between Cα carbons of Arg401 and Glu417 (NMR secondary structure): 21.52 Å
Inhibition of cAMP accumulation at 100 µM versus IL4 or IL4pSer402 ([4]; N18TG2 cells): inhibited cAMP accumulation to a greater extent than IL4 or IL4pSer402; also recorded: more efficaciously than IL4 and IL4pSer402

Cc1c(C(=O)c2cccc3ccccc23)c2cccc3c2n1[C@H](CN1CCOCC1)CO3 [WIN55212–2, reference compound]
Significance of Gi3 stimulation by WIN55212–2 versus IL4 (Gαi3 (N18TG2 membranes); ANOVA, Dunnett's, **P<0.005): significantly different compared to IL4 in Gi3
% over stimulation by WIN55212–2, Gi3 (Gαi3 (N18TG2 membranes); WIN55212–2 1 µM, N18TG2 membranes, anti-Gαi3 SPA, mean ± SEM): 62.7 ±6.6%
Significance of Gαi3 stimulation versus basal (Gαi3 (N18TG2 membranes); [5]): significantly different from basal
% over stimulation by WIN55212–2, Go (Gαo (N18TG2 membranes); WIN55212–2 1 µM, N18TG2 membranes, anti-Gαo SPA, mean ± SEM): 19±2.8%
Significance of Gαo stimulation versus basal (Gαo (N18TG2 membranes); [5]): significantly different from basal

CCCCCCC(C)(C)c1ccc([C@@H]2C[C@H](O)CC[C@H]2CCCO)c(O)c1 [CP55940, reference compound]
Effect of SR141716 on inhibition of cAMP accumulation by CP55940 ([4]; N18TG2 cells, CP55940 versus CP55940 plus SR141716, **P<0.005): Significant difference was found between CP55940 and CP55940 plus SR141716
CP55940-inhibited cAMP with versus without bradykinin, significance ([4]; forskolin 1 µM or secretin 30 nM, *P<0.05, **P<0.005, n=3–7): significant difference was found comparing the effect of CP55940 with and without BK
